pIC50: −log10 of the molar value.

Assay [1] relates to 3T3-L1. Nature of the assay: Increase in 2-NBDG uptake in mouse 3T3L1 cells at 400 ug/ml after 30 mins by fluorescence spectrophotometry relative to DMSO-treated control. The assay is classed as functional. The method in brief: (§1)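 Mouse 3T3-L1 preadipocytes were differentiated with insulin, IBMX, dexamethasone, rosiglitazone and 10% FBS, then used 7 days after induction at 3 × 10^4 cells/well. Cells were starved 3 h in low-glucose serum-free DMEM, treated 30 min, then given 50 μM 2-NBDG for 1 h (90 min total). After lysis in 0.1 M K3PO4/1% Triton X-100, fluorescence was read at ex 450/em 535 nm; fold versus DMSO; triplicates, mean ± SD.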

For assay [2], the system named is 3T3-L1. Nature of the assay: Increase in 2-NBDG uptake in mouse 3T3L1 cells after 30 mins by fluorescence spectrophotometry. The assay is classed as functional, cell-based. In short, it runs like this: as §1
For assay [3], the target named is T1, Tyrosine-protein phosphatase non-receptor type 1 (Homo sapiens, UniProt P18031).
T1 sequence (P18031 whole entry): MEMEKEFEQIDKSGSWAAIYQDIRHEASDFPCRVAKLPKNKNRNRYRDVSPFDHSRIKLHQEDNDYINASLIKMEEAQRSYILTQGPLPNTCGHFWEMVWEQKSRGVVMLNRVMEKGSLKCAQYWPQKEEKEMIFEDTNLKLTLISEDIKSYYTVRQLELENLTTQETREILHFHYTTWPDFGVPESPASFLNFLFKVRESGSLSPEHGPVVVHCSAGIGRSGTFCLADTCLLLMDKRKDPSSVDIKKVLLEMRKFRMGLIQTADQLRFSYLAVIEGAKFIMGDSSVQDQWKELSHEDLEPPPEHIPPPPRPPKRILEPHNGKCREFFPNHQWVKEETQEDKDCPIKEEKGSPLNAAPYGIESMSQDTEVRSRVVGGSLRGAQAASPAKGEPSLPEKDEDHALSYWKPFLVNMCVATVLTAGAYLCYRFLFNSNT
Nature of the assay: Inhibition of PTP1B (unknown origin) assessed as p-nitrophenol release from pNPP substrate after 30 mins by spectrophotometry. The note with it: for pIC50: read-out: IC50. The method in brief: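 Commercial PTP1B (0.05–0.1 μg) was incubated with 4 mM p-NPP in 50 mM citrate pH 6.0, 1 mM DTT, 0.1 M NaCl and 1 mM EDTA at 37 °C for 30 min. IC50 came from a seven-concentration curve; triplicates, mean ± SD.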

In the case of `CN(CCOc1ccc(CC2SC(=O)NC2=O)cc1)c1ccccn1` (configuration not stated) [ROSIGLITAZONE], the “fold change (FC)” value in the assay on 3T3-L1 [1] is 1.7.

`COc1cc([C@H]2OC[C@H]3[C@@H]2CO[C@@H]3c2cc(OC)c(O)c(OC)c2)cc(OC)c1O` [SYRINGARESINOL]: the Activity entry in the assay with 3T3-L1 [2] is “Dose-dependent effect”. Besides, the “fold change (FC)” value in the assay with 3T3-L1 [1] stood at 1.46. The pIC50 in assay [3] was 4.82.

`O=C1O[C@@H](c2ccc(O)c(O)c2)[C@H](CO)/C1=C\c1ccc(O)c(O)c1` (relative stereo): the IC50 entry in assay [3] is listed as “Not Active”.

Turning to `Oc1ccc([C@H]2OC[C@H]3[C@@H]2CO[C@H]3c2ccc(O)c(O)c2)cc1O`, in the assay with 3T3-L1 [2], the Activity result was “Dose-dependent effect”. The “fold change (FC)” value with 3T3-L1 [1] (in the assay text read “at 20 uM” for “at 400 ug/ml”) was found to be 1.52. Also, the pIC50 in assay [3] was 4.66.

With `O=C(O)/C=C/c1ccc2c(c1)O[C@@H](CO)[C@H](c1ccc(O)c(O)c1)O2` (relative stereo), in assay [3], the pIC50 is less than 4.52.

Take `COc1cc([C@H]2Oc3ccc(C(=O)O)cc3O[C@@H]2CO)ccc1O`: the pIC50 in assay [3] was 4.71.

As to `Oc1ccc([C@@H]2OC[C@@H]3[C@H]2CO[C@H]3c2ccc(O)c(O)c2)cc1O`, the pIC50 in assay [3] was less than 4.52.

Take `O=C(O)/C=C/c1ccc2c(c1)O[C@@H](CO)[C@@H](c1ccc(O)c(O)c1)O2`: the pIC50 in assay [3] was less than 4.52.

On to `COc1cc([C@@H]2OC[C@H]3[C@@H]2CO[C@H]3c2ccc(O)c(OC)c2)ccc1O` [(-)-PINORESINOL], for which the pIC50 in assay [3] is 4.73.

Take `COc1cc([C@H]2OC[C@H]3[C@@H]2CO[C@@H]3c2cc(OC)c(OC)c(OC)c2)cc(OC)c1OC`: the Activity entry in the assay on 3T3-L1 [2] is “Dose-dependent effect”. The “fold change (FC)” value in the assay with 3T3-L1 [1] was 1.45. Further, in assay [3], the pIC50 was 4.77.

Consider `C[C@H]1[C@H](C)CC[C@]2(C(=O)O)CC[C@]3(C)C(=CC[C@@H]4[C@@]5(C)CC[C@H](O)C(C)(C)[C@@H]5CC[C@]43C)[C@H]12` [URSOLIC ACID], for which the Activity result in the assay with 3T3-L1 [2] was “Dose-dependent effect”. For the same molecule, in the assay with 3T3-L1 [1], the “fold change (FC)” value was determined as 1.82.

As for `O=C/C=C/c1ccc2c(c1)O[C@@H](CO)[C@H](c1ccc(O)c(O)c1)O2` [AMERICANIN A], the IC50 result in assay [3] is given as “Not Active”.

For the molecule `COc1cc([C@H]2Oc3ccc(/C=C/C(=O)O)cc3O[C@@H]2CO)ccc1O`, the pIC50 in assay [3] is less than 4.52.

For `O=C1O[C@@H](c2ccc(O)c(O)c2)[C@@H]2CO[C@@H](c3ccc(O)c(O)c3)[C@H]12`, the IC50 entry in assay [3] is given as “Not Active”.

With `COc1cc([C@H]2Oc3ccc(CCCO)cc3O[C@@H]2CO)ccc1O` (relative stereo), the pIC50 in assay [3] was less than 4.52.

(Values after ChEMBL document CHEMBL3085712, “Protein tyrosine phosphatase 1B (PTP1B) inhibitors from Morinda citrifolia (Noni) and their insulin mimetic activity” (J Nat Prod, 2013).)
